Test results as given in ChEMBL document CHEMBL1649417, “α,β-Unsaturated carbonyl system of chalcone-based derivatives is responsible for broad inhibition of proteasomal activity and preferential killing of human papilloma virus (HPV) positive cervical cancer cells” (J Med Chem, 2011).
Calls of active or inactive are those of the source. The calls are words filed in the database; no cut-off is given here.

What was measured:
HeLa [1] = experiment: Cytotoxicity against HPV18 transformed human HeLa cells after 48 hrs by XTT assay; type: functional, cell-based
In short: (§1)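 ATCC lines grown in DMEM with 10% FBS, penicillin/streptomycin, 5% CO2; 1,000 cells/well exposed to compound (HeLa and CaSki tested over 100 to 0.01 µM). After treatment, XTT labeling mixture for 4 h, absorbance at 450 nm. Triplicate runs; IC50 is the average of three independent determinations.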

CaSki (Homo sapiens) = experiment: Cytotoxicity against CaSki transformed human cervical carcinoma cells after 48 hrs by XTT assay
HeLa [2] = experiment: Increase of polyubiquitinated accumulation in human HeLa cells at 10 uM after 8 hrs by immunoblotting; type: functional, cell-based
In short: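 HeLa cells treated 8 h with or without compound, then lysates immunoblotted for poly-ubiquitinated proteins; β-actin antibody to confirm equal loading; bortezomib positive control.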

[3] = Inhibition of chymotrypsin-like activity of 20S proteasome isolated from human LCL after 30 mins by fluorimetric analysis
In short: (§2)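 Semipurified proteasome from lymphoblastoid cells: glass-bead lysis in Tris pH 7.5/MgCl2/DTT/2 mM ATP/sucrose buffer, differential and 100,000g ultracentrifugation. Preincubated with inhibitor 30 min at 37°C, then 45 min at 37°C with Suc-LLVY-AMC (chymotrypsin-like), Boc-LRR-AMC (trypsin-like) or Ac-YVAD-AMC (caspase/PGPH-like) in 50 mM Tris pH 7.5, 5 mM MgCl2, 1 mM DTT. Quenched with 1% SDS; ex 380/em 440 nm; percent inhibition versus untreated.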

[4] = biological target: Cathepsin D (Homo sapiens) (UniProt P07339); experiment: Inhibition of cathepsin D up to 50 uM by fluorometric analysis
ME-180 = experiment: Cytotoxicity against HPV58 transformed human ME180 cells after 48 hrs by XTT assay; type: functional, cell-based; in short: as §1
[5] = Inhibition of PGPH-like activity of 20S proteasome isolated from human LCL after 30 mins by fluorimetric analysis; in short: as §2
HeLa [6] = experiment: Inhibition of proteasome activity in human HeLa cells assessed as induction of ubiquitinG76V-FL reporter level at 5 nM after 8 hrs by luciferase assay; conditions: 1 µM, in the assay text read “at 1 µM” for “at 5 nM”
In short: (§3)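 HeLa transiently transfected with Ub(G76V)4-FL or CMV-FL control, replated 24 h later at 1×10^4 cells/well, drug added after 18 h attachment. Luciferase measured in cell lysate, RLU expressed as % of control; SE from three independent experiments.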

SiHa = experiment: Cytotoxicity against HPV16 transformed human SiHa cells after 48 hrs by XTT assay; type: functional, cell-based; in short: as §1
HeLa [7] = experiment: Inhibition of proteasome activity in human HeLa cells assessed as induction of ubiquitinG76V-FL reporter level at 1 uM after 8 hrs by luciferase assay; in short: as §3
[8] = Inhibition of trypsin-like activity of 20S proteasome isolated from human LCL after 30 mins by fluorimetric analysis; in short: as §2
[9] = Inhibition of calpain up to 50 uM by fluorometric analysis
[10] = Cytotoxicity against human keratinocytes assessed as effect on cell viability at 1.6 to 25 uM after 48 hrs by XTT assay; type: cell-based; conditions: keratinocyte
In short: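 Primary keratinocytes cultured in defined Keratinocyte-SFM, treated 48 h at the indicated concentrations, 1,000 cells/well. XTT reagent for 4 h, absorbance at 450 nm; viability plotted as fraction of untreated control cultures; triplicate.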

Sequence of Cathepsin D (Homo sapiens) (P07339 65-162 limits assumed): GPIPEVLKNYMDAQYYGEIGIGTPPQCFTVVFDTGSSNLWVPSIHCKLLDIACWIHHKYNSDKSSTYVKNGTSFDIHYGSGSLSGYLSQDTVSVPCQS
Sequence of Cathepsin D (Homo sapiens) (P07339 169-412 limits assumed): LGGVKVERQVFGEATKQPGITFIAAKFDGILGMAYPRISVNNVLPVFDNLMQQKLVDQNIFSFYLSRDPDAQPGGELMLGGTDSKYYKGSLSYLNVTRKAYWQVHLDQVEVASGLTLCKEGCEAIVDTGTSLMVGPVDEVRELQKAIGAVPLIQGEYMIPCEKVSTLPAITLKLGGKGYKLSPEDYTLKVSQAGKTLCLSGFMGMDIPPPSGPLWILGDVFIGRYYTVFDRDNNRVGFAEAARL

Compound | IC50 (HeLa [1]) | IC50 (CaSki (Homo sapiens)) | Activity (HeLa [2]) | other results
N=C(N)NCCC[C@H](NC(=O)[C@H](CCCCN)NC(=O)N1C/C(=C\c2ccc(Cl)c(Cl)c2)C(=O)/C(=C/c2ccc(Cl)c(Cl)c2)C1)C(=O)O | > 50 µM | > 50 µM |  | 
O=C1/C(=C/c2ccc(Cl)c(Cl)c2)CN(C(=O)N[C@@H](Cc2ccccc2)C(=O)O)C/C1=C\c1ccc(Cl)c(Cl)c1 | 0.32 µM | 1.5 µM | Active | IC50 [3]: 4.8 µM; inhibition [4]: inactive; Activity (ME-180): Dose-dependent effect; IC50 [5]: 6.2 µM; inhibition (HeLa [6]): Active; Activity (SiHa): Dose-dependent effect; inhibition (HeLa [7]): Active; IC50 [8]: 6.6 µM; inhibition [9]: inactive; Activity [10]: Non-toxic
NCCCC[C@H](NC(=O)N1C/C(=C\c2ccc(Cl)c(Cl)c2)C(=O)/C(=C/c2ccc(Cl)c(Cl)c2)C1)C(=O)O | > 50 µM | > 50 µM |  | 
O=C1/C(=C/c2ccc(Cl)c(Cl)c2)CN(C(=O)N[C@@H](Cc2ccccc2)C(=O)N[C@@H](Cc2ccc(O)cc2)C(=O)O)C/C1=C\c1ccc(Cl)c(Cl)c1 | > 50 µM | > 50 µM |  | 
N=C(N)NCCC[C@H](NC(=O)N1C/C(=C\c2ccc(Cl)c(Cl)c2)C(=O)/C(=C/c2ccc(Cl)c(Cl)c2)C1)C(=O)N[C@@H](CCCCN)C(=O)O | > 50 µM | > 50 µM |  | 
O=C(O)CC[C@H](NC(=O)N1C/C(=C\c2ccc(Cl)c(Cl)c2)C(=O)/C(=C/c2ccc(Cl)c(Cl)c2)C1)C(=O)N[C@@H](CC(=O)O)C(=O)O | > 50 µM | > 50 µM |  | 
CN1C/C(=C\c2ccc(B(O)O)cc2)C(=O)/C(=C/c2ccc(B(O)O)cc2)C1 | 8 µM | 9 µM |  | 
CC(C)C[C@H](NC(=O)N1C/C(=C\c2ccc(Cl)c(Cl)c2)C(=O)/C(=C/c2ccc(Cl)c(Cl)c2)C1)C(=O)O | 10 µM | 20 µM | Active | IC50 [3]: 9.3 µM; IC50 [5]: > 10 µM; IC50 [8]: > 10 µM
CC(C)C[C@H](NC(=O)[C@H](Cc1ccccc1)NC(=O)c1cnccn1)B(O)O |  |  |  | inhibition (HeLa [6]): Active; inhibition (HeLa [7]): Active
O=C1/C(=C/c2ccc(Cl)c(Cl)c2)CN(C(=O)N[C@@H](Cc2ccc(O)cc2)C(=O)O)C/C1=C\c1ccc(Cl)c(Cl)c1 | 10 µM | 10 µM | Active | IC50 [3]: 4.2 µM; IC50 [5]: > 10 µM; IC50 [8]: 8.4 µM
O=C(O)CC[C@H](NC(=O)N1C/C(=C\c2ccc(Cl)c(Cl)c2)C(=O)/C(=C/c2ccc(Cl)c(Cl)c2)C1)C(=O)O | > 50 µM | > 50 µM | inactive | 
